According to ChEMBL document CHEMBL2331343 (Bioorg Med Chem, 2013):
The source made the active and inactive calls. The rule behind the calls is not given here.

Columns and labels:
[1] = target: T1, 5-hydroxytryptamine receptor 2A (Homo sapiens, UniProt P28223); test: Displacement of [3H]Ketanserin from 5-HT2A receptor (unknown origin) expressed in HEK293 cells by liquid scintillation counter; type: cell-based
[2] = target: T2, 5-hydroxytryptamine receptor 1A (Homo sapiens, UniProt P08908); test: Displacement of [3H]8-OH-DPAT from 5-HT1A receptor (unknown origin) expressed in HEK293 cells by liquid scintillation counter; type: cell-based
T2 sequence (P08908 whole entry): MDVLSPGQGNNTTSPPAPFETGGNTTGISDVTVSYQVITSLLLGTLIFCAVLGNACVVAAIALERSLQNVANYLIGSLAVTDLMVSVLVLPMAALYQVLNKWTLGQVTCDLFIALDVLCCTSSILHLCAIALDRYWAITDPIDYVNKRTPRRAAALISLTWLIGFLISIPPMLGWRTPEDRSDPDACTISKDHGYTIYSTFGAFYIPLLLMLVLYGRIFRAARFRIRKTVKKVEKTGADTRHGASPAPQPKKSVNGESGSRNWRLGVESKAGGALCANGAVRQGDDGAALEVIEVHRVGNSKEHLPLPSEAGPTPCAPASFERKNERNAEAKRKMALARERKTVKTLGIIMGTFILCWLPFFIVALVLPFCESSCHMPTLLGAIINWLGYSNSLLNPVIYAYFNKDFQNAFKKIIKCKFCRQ

D(2) dopamine receptor [3] = target: T3, D(2) dopamine receptor (Homo sapiens, UniProt P14416); test: Displacement of [3H]spiperone from dopamine D2 receptor (unknown origin) expressed in human HEK293 cells by liquid scintillation counter; type: cell-based
T3 sequence (P14416 whole entry): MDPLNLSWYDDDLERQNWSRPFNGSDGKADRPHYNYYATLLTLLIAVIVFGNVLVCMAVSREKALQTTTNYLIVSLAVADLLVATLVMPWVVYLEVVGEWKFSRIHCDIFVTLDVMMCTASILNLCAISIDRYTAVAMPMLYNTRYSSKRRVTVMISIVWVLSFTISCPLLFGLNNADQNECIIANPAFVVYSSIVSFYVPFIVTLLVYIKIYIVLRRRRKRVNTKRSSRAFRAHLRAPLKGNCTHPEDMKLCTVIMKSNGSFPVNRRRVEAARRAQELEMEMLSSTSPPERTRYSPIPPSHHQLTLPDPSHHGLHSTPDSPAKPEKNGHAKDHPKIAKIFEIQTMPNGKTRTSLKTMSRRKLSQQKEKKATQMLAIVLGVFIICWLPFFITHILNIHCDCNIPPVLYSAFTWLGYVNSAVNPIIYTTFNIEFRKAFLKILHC

D(1A) dopamine receptor [4] = target: T4, D(1A) dopamine receptor (Homo sapiens, UniProt P21728); test: Displacement of [3H]SCH23390 from dopamine D1 receptor (unknown origin) expressed in human HEK293 cells by liquid scintillation counter; type: cell-based
T4 sequence (P21728 whole entry): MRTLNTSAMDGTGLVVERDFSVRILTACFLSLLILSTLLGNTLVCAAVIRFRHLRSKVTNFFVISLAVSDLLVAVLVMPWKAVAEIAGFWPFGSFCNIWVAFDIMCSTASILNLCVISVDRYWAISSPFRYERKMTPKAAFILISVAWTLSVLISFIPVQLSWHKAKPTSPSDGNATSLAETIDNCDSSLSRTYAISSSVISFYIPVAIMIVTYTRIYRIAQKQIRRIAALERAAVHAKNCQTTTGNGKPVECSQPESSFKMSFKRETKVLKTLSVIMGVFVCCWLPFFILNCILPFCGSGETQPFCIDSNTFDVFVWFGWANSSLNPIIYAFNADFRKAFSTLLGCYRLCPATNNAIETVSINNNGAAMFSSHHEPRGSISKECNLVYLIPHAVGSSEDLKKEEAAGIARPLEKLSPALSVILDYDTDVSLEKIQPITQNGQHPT
Summary of the method: (§1)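 Stably transfected HEK293T D1 membranes, […], duplicate incubation 50 min at 30 °C with [3H]SCH23390 in 50 mM Tris, 4 mM MgCl2, pH 7.4. Nonspecific binding with 10 μM SCH23390. GF/B filtration, scintillation counting.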

[5] = target: T1, 5-hydroxytryptamine receptor 2A; test: Inhibition of [3H]Ketanserin binding to 5-HT2A receptor (unknown origin) expressed in HEK293 cells at 10 uM by liquid scintillation counter relative to control; type: cell-based
Summary of the method: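 Membranes of HEK293T stably transfected with 5-HT2A, […], incubated in duplicate 15 min at 37 °C with [3H]ketanserin in 50 mM Tris, 4 mM MgCl2, pH 7.4. […] GF/B filtration, cold wash, scintillation counting.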

[6] = target: T5, 5-hydroxytryptamine receptor 1A (Homo sapiens) (UniProt P08908); test: Inhibition of [3H]8-OH-DPAT binding to 5-HT1A receptor (unknown origin) expressed in HEK293 cells at 10 uM by liquid scintillation counter relative to control; type: cell-based
T5 sequence (whole entry): T2 sequence (P08908 whole entry)
Summary of the method: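 Membranes of HEK293T stably transfected with 5-HT1A, […], incubated in duplicate 50 min at 30 °C with [3H]8-OH-DPAT in 50 mM Tris, 4 mM MgCl2, pH 7.4. Nonspecific binding with 10 μM WAY100635. Filtration on GF/B, cold Tris/EDTA wash, scintillation counting.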

D(1A) dopamine receptor [7] = target: T4, D(1A) dopamine receptor; test: Inhibition of [3H]SCH23390 binding to dopamine D1 receptor (unknown origin) expressed in human HEK293 cells at 10 uM by liquid scintillation counter relative to control; type: cell-based; summary of the method: as §1
D(2) dopamine receptor [8] = target: T3, D(2) dopamine receptor; conditions: HEK293, at 10 µM
Rattus norvegicus = test: Antipsychotic activity in Sprague-Dawley rat schizophrenia model assessed as inhibition of PCP-induced prepulse inhibition at 0.5 mg/kg, ip administered 10 mins prior testing monitored for 5 mins; type: functional, organism-based; parameters: dose 0.5 mg/kg
Summary of the method: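 Male Sprague–Dawley rats (230–280 g) received ip saline or drug 10 min before PCP (5 mg/kg, ip). Acoustic startle PPI was tested 5 min after PCP, after 3-min acclimation: 40 ms, 120 dB white-noise pulse-alone and prepulse+pulse trials, 15–25 s intertrial interval, 74 dB background, about 20 min session. %PPI = [1 − (prepulse+pulse startle)/(pulse-alone startle)] × 100.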

T1 sequence (P28223 whole entry): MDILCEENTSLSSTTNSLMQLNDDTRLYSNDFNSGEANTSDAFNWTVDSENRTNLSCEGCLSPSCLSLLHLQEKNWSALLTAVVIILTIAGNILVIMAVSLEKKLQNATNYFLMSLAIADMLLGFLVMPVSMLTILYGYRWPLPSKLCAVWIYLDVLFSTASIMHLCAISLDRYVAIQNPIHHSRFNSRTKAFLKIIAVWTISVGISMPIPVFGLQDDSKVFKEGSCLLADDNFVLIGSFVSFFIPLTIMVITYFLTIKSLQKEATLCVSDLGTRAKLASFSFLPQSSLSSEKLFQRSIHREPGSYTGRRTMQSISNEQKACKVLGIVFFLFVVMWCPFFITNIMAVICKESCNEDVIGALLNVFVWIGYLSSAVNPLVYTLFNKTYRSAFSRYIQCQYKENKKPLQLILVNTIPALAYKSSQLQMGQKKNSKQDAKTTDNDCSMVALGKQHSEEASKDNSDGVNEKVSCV

Structure (SMILES) | Ki [1] [nM] | Ki [2] [nM] | Ki (D(2) dopamine receptor [3]) [nM] | Ki (D(1A) dopamine receptor [4]) [nM] | inhibition [5] [%] | inhibition [6] [%] | inhibition (D(1A) dopamine receptor [7]) [%] | inhibition (D(2) dopamine receptor [8]) [%] | inhibition (Rattus norvegicus)
COc1cc2c(cc1O)CCN1Cc3c(ccc(O)c3OC)C[C@@H]21 | > 5000 | > 5000 | 113 | 200 | 84 | 76.7 | 98.3 | 94.2 | 
COc1cc2c(cc1O)[C@@H]1Cc3ccc(OC)c(O)c3CN1CC2 [SCOULERINE] |  |  | 214 | 22 | 20.9 | 14.2 | 99.1 | 93.4 | 
COc1c(O)ccc2c1CN1CCc3cc4c(cc3[C@H]1C2)OCO4 |  |  |  | 565 | 25.3 | 63.6 | 95.8 | 40.5 | 
COc1c(O)ccc2c1CN1CCc3cc4c(cc3[C@@H]1C2)OCC4 | 480 | > 5000 |  | 7.5 | 91.7 | 79.5 | 99.3 | 63.9 | 
COc1cc2c(cc1OC)[C@H]1Cc3ccc(OC)c(O)c3CN1CC2 |  |  |  |  | 19.3 | 6.2 | 35.9 | 1.5 | 
COc1cc2c(cc1O)[C@H]1Cc3ccc(OC)c(OC)c3CN1CC2 |  |  |  | […] | 40.6 | 64.2 | 99.5 |  | 
COc1cc2c(cc1O)[C@H]1Cc3ccc(O)c(OC)c3CN1CC2 |  |  |  | 135 | 16.4 | 53.6 | 94.4 | 53.7 | 
COc1cc2c(cc1O)[C@@H]1Cc3c(CO)c(OC)cc(OC)c3CN1CC2 |  | > 5000 |  |  |  |  | 104 | 94.8 | 
COc1ccc2c(c1OC)CN1CCc3cc4c(cc3[C@@H]1C2)OCO4 [CANADINE] |  | > 5000 | 119 | 66 | 46.6 | 84.4 | 98.3 | 88.7 | 
COc1ccc2c(c1O)CN1CCc3cc4c(cc3[C@H]1C2)OCO4 |  |  |  | > 5000 | 10.9 | 25.5 | 78.9 | 20.4 | 
COc1cc2c(cc1O)CCN1Cc3c(ccc(OC)c3O)C[C@H]21 |  |  |  |  | 36 | 31.5 | 49.4 | 8.16 | 
COc1c(O)ccc2c1CN1CCc3cc4c(cc3[C@@H]1C2)OCCO4 | 363 | 208 |  |  | 97.3 | 90.8 | 22.6 | 73.1 | 
COc1cc2c(cc1O)[C@@H]1Cc3ccc(OC)c(OC)c3CN1CC2 |  |  |  | […] | 40.5 | 71.1 | 99.2 |  | 
CN1CCc2cc(Cl)c(O)cc2C(c2ccccc2)C1 (stereo not given) |  |  |  |  |  |  | 100 |  | 
COc1cc2c(c(OC)c1)CN1CCc3cc(OC)c(O)cc3[C@@H]1C2 |  |  |  |  |  |  | 99.8 |  | 
COc1cc2c(cc1OC)[C@H]1Cc3ccc(O)c(OC)c3CN1CC2 |  |  |  |  | 27.9 | 65.5 | 54.4 | 3.4 | 
COc1cc2c(cc1OC)[C@H]1Cc3ccc(OC)c(OC)c3CN1CC2 |  |  |  |  | 29.7 | 30.4 | 39.8 | 20.5 | 

Structure (SMILES) | Ki [1] [nM] | Ki [2] [nM] | Ki (D(2) dopamine receptor [3]) [nM] | Ki (D(1A) dopamine receptor [4]) [nM] | inhibition [5] [%] | inhibition [6] [%] | inhibition (D(1A) dopamine receptor [7]) [%] | inhibition (D(2) dopamine receptor [8]) [%] | inhibition (Rattus norvegicus)
COc1cc2c(cc1O)[C@@H]1Cc3cc4c(cc3CN1CC2)OCO4 |  |  |  | 4.2 | 49.9 | 61 | 99.6 | 100 | 
COc1ccc2c(c1O)CN1CCc3cc4c(cc3[C@@H]1C2)OCO4 |  | > 5000 | > 5000 | 60 | 49.1 | 82.8 | 98.7 | 78 | 
COc1cc2c(cc1O)CCN1Cc3c(ccc(OC)c3O)C[C@@H]21 |  |  | > 5000 | 530 | 59.1 | 60.5 | 95.2 | 79.8 | 
NCCc1c[nH]c2ccc(O)cc12 |  |  |  |  |  | 100 |  |  | 
COc1cc2c(cc1O)CCN1Cc3c(ccc(OC)c3OC)C[C@H]21 |  |  |  | 1190 | 40.4 | 55.4 | 88.8 | 71.5 | 
COc1cc2c(cc1O)[C@H]1Cc3ccc(OC)c(O)c3CN1CC2 |  |  |  | 529 | 26.3 | 2 | 84.5 | 31.8 | 
COc1ccc2c(c1)C[C@H]1c3cc(O)c(OC)cc3CCN1C2 |  |  |  |  |  |  | 97.5 | 90 | 
COc1cc2c(cc1OC)[C@@H]1Cc3ccc(OC)c(O)c3CN1CC2 [TETRAHYDROPALMATRUBINE] |  |  |  | 443 | 20 | 30.5 | 87.7 | 22.7 | 
COc1cc2c(cc1O)[C@@H]1Cc3cc(C)cc(C)c3CN1CC2 |  |  |  |  |  |  | 99 | 90.1 | 
Cc1nc2n(c(=O)c1CCN1CCC(c3noc4cc(F)ccc34)CC1)CCCC2 |  |  |  |  |  |  |  |  | Active
COc1cc2c(cc1O)CCN1Cc3c(ccc(OC)c3OC)C[C@@H]21 |  |  |  | 310 | 38 | 50.5 | 84.1 | 63.2 | 
COc1cc2c(cc1O)[C@@H]1Cc3ccc(O)c(OC)c3CN1CC2 [STEPHOLIDINE] |  | > 5000 | 11 | 3.4 |  |  | 99.8 | 97.5 | 
COc1ccc2c(c1OC)CN1CCc3cc4c(cc3[C@H]1C2)OCO4 |  |  |  | > 5000 | 18.3 | 34.5 | 75.5 | 26.6 | 
O=C(CCCN1CCC2(CC1)C(=O)NCN2c1ccccc1)c1ccc(F)cc1 |  |  |  |  | 100 |  |  | 100 | 
COc1cc2c(cc1OC)[C@@H]1Cc3ccc(OC)c(OC)c3CN1CC2 [TETRAHYDROPALMATINE] |  | > 5000 | > 5000 | 231 | 33 | 84.9 | 96.9 | 85.4 | 
COc1cc2c(cc1O)CCN1Cc3c(ccc(O)c3OC)C[C@H]21 |  |  |  |  | 13.9 | 13.2 | 67.1 | 27.7 | 
